For orientation: Kd means the concentration at which binding is half-saturated. By EC50 is commonly meant the concentration giving half of the maximal effect.

One experiment concerns the target T1, Glucocorticoid receptor (Homo sapiens, UniProt P04150).
T1 sequence (P04150 whole entry): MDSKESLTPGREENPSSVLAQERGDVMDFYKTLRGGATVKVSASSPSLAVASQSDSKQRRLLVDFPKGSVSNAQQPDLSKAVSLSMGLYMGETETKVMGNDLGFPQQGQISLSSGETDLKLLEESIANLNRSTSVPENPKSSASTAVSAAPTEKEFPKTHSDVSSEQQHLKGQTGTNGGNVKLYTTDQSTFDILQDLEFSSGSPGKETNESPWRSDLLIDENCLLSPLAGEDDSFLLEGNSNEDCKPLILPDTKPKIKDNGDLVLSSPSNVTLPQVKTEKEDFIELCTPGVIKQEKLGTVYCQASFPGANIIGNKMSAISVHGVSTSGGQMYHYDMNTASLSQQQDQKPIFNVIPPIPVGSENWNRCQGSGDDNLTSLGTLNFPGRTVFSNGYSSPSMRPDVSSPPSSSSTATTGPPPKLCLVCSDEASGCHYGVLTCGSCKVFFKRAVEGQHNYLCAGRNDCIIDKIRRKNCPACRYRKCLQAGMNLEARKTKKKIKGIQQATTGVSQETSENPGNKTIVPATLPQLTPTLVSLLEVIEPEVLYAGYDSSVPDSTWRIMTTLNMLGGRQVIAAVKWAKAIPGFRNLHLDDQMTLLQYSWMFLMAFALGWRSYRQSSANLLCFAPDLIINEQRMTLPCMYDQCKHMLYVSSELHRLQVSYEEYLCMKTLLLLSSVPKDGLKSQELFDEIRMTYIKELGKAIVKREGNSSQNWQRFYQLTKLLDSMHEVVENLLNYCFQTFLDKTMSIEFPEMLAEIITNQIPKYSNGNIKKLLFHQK
The experiment is described as follows: Induction of translocation of human glucocorticoid receptor expressed in HEK293T cells transduced with lentiviral vector expressing H2B-mCherry and GFP-GR assessed as effective dissociation constant measured every 130 sec for 22 mins by fluorescence imaging analysis. In kind it is cell-based.

For experiment [1], the target named is T2, Glucocorticoid receptor (Homo sapiens) (UniProt P04150).
T2 sequence (whole entry): T1 sequence (P04150 whole entry)
The settings on record: HEK293T, filed as modulator, time 22.0 min.

In a further experiment the test system is REH. The experiment is described as follows: Cytotoxicity against human REH cells overexpressing GR assessed as reduction in cell viability measured after 3 days by resazurin based assay. The class given is functional. The method in brief: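 REH B-ALL cells (naturally GR-null) were lentivirally infected with GFP-T2A-GR, and the top 10% GFP sorted population was used. Cells grown in RPMI + 10% FBS, seeded at 9,000 cells/well in 384-well format. DMSO serial dilutions (2500 µM to 0.01 µM stocks) were diluted 1:500 and then added 1:1, giving 0.1% final DMSO. Exposure 72 h. Read-out: PrestoBlue fluorescence (Ex 560/Em 590), normalized to DMSO-only wells. EC50 by 4-parameter fit per replicate, at least 6 replicates.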

[2] abbreviates: Homo sapiens, REH, 72 h, read-out: EC50.

As for `C[C@]12Cc3cnn(-c4ccccc4)c3C=C1CC[C@@H]1[C@@H]2[C@@H](O)C[C@@]2(C)[C@H]1CC[C@]2(O)C(=O)CO`, the Kd on Glucocorticoid receptor (read-out: Kd) worked out at 2.2 nM. The compound further registered a T1/2 in experiment [1] of 2.67 min. For the same compound, the EC50 in the experiment with REH (setting [2]) was found to be 2.3 nM.

As to `CCCCCCn1ncc2c1C=C1CC[C@@H]3[C@H]([C@@H](O)C[C@@]4(C)[C@H]3CC[C@]4(O)C(=O)CO)[C@@]1(C)C2`, at Glucocorticoid receptor (read-out: Kd), the Kd came to 9 nM. Moreover, the T1/2 in experiment [1] worked out at 2.1 min. Further, the EC50 with REH (setting [2]) turned out to be 27 nM.

`C[C@]12Cc3cn(-c4ccccc4)nc3C=C1CC[C@@H]1[C@@H]2[C@@H](O)C[C@@]2(C)[C@H]1CC[C@]2(O)C(=O)CO`: the Kd on Glucocorticoid receptor (read-out: Kd) is 2.2 nM. Also, the T1/2 in experiment [1] came to 2.63 min. Besides, the EC50 in the experiment on REH (setting [2]) is 1.3 nM.

In the case of `C[C@]12Cc3cnn(-c4ccc(F)cc4)c3C=C1CC[C@@H]1[C@@H]2[C@@H](O)C[C@@]2(C)[C@H]1CC[C@]2(O)C(=O)CO`, the Kd at Glucocorticoid receptor (read-out: Kd) turned out to be 2.6 nM. In experiment [1], this compound yielded a T1/2 of 2.2 min. The EC50 with REH (setting [2]) amounted to 1.4 nM.

As for `COc1cccc(-n2cc3c(n2)C=C2CC[C@@H]4[C@H]([C@@H](O)C[C@@]5(C)[C@H]4CC[C@]5(O)C(=O)CO)[C@@]2(C)C3)c1`, on Glucocorticoid receptor (hek293t), the Kd result is “Not Active”.

As for `C[C@@H]1C[C@H]2[C@@H]3CCC4=CC(=O)C=C[C@]4(C)[C@@]3(F)[C@@H](O)C[C@]2(C)[C@@]1(O)C(=O)CO` [DEXAMETHASONE], in the experiment on REH (setting [2]), the 50% effective concentration (EC50) turned out to be 6.7 nM.

For `CCCCCCn1cc2c(n1)C=C1CC[C@@H]3[C@H]([C@@H](O)C[C@@]4(C)[C@H]3CC[C@]4(O)C(=O)CO)[C@@]1(C)C2`, the EC50 result in the experiment with REH (reh) is reported as “Not Active”.

For `COc1cccc(-n2ncc3c2C=C2CC[C@@H]4[C@H]([C@@H](O)C[C@@]5(C)[C@H]4CC[C@]5(O)C(=O)CO)[C@@]2(C)C3)c1`, the T1/2 in experiment [1] came to 4.17 min. Also, in the experiment with REH (setting [2]), the EC50 is 346 nM.

For `Cc1ccc(-n2cc3c(n2)C=C2CC[C@@H]4[C@H]([C@@H](O)C[C@@]5(C)[C@H]4CC[C@]5(O)C(=O)CO)[C@@]2(C)C3)cc1`, the Kd on Glucocorticoid receptor (read-out: Kd) came out at 883 nM. Besides, in the experiment on REH (setting [2]), the EC50 came to 7270 nM.

In the case of `C[C@]12Cc3cn(-c4ccc(F)cc4)nc3C=C1CC[C@@H]1[C@@H]2[C@@H](O)C[C@@]2(C)[C@H]1CC[C@]2(O)C(=O)CO`, the Kd on Glucocorticoid receptor (read-out: Kd) turned out to be 138 nM. Also, the T1/2 in experiment [1] turned out to be 4.33 min. The EC50 in the experiment on REH (setting [2]) was 225 nM.

The values above are taken from ChEMBL document CHEMBL4680066, “Deacylcortivazol-like pyrazole regioisomers reveal a more accommodating expanded binding pocket for the glucocorticoid receptor” (RSC Med Chem, 2021).
